As a reminder, the GI50 is the concentration giving 50% growth inhibition. By IC50 is commonly meant the concentration needed to halve the response being measured. A high value points to a need for much substance. One may read the Cmax as the maximum level reached in the sampled fluid or tissue. One may read the AUC as the area under the concentration-time curve, a measure of exposure. The low end stands for less exposure, the high end for more exposure.

The source made the active and inactive calls. No cut-off for these calls is given here.

The test system of data set [1] is MDA-MB-435. As to the kind of experiment: Antiproliferative activity against human MDA-MB-435 cells assessed as cell growth inhibition at 1 nM in presence of 0.1% FBS by sulforhodamine B assay relative to control. Particulars: MDA-MB-435, read-out: GI. In general terms: In SRB staining, fixed cells bind dye roughly in proportion to their protein.
The test system of data set [2] is MDA-MB-435. As to the kind of experiment: Antiproliferative activity against human MDA-MB-435 cells assessed as cell growth inhibition in presence of 10% FBS by sulforhodamine B assay. Type of data set: functional. Put shortly:
(§1)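 MDA-MB-435 cells, normally kept in IMEM with 10% FBS and gentamicin, were exposed to concentration-response series in medium holding 0.1%, 1% or 10% serum. Growth was measured by sulforhodamine B staining. Cell density at the time of drug addition marked the line between antiproliferative and cytotoxic effect. GI50 was taken from the curves. Three independent experiments were run, each concentration in triplicate, reported as mean ± SEM.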

Data set [3] relates to MDA-MB-435. Kind of data set: Antiproliferative activity against human MDA-MB-435 cells assessed as cell growth inhibition in presence of 0.1% FBS by sulforhodamine B assay. The format is functional. In a few lines: as §1
Data set [4] has as its system MDA-MB-435. As to the kind of experiment: Antiproliferative activity against human MDA-MB-435 cells assessed as cell growth inhibition in presence of 1% FBS by sulforhodamine B assay. Type of data set: functional. In a few lines:
as §1

Data set [5] has as its system MDA-MB-435. As to the kind of experiment: Antiproliferative activity against human MDA-MB-435 cells assessed as cell growth inhibition at 1 nM in presence of 10% FBS by sulforhodamine B assay relative to control. Particulars: MDA-MB-435, read-out: GI.
The subject of data set [6] is MDA-MB-435. Kind of data set: Antiproliferative activity against human MDA-MB-435 cells assessed as cell growth inhibition at 1 nM in presence of 1% FBS by sulforhodamine B assay relative to control. Particulars: MDA-MB-435, read-out: GI.
The test system of data set [7] is Liver. Kind of data set: Intrinsic clearance in human liver microsomes in presence of NADPH by LC-MS/MS analysis. Type of data set: ADME, microsome. For orientation: Microsomes from liver hold many membrane-bound enzymes, among them those of drug oxidation.
Data set [8] relates to MDA-MB-435. Kind of data set: Ratio of GI50 for human MDA-MB-435 cells in presence of 10% FBS to GI50 for human MDA-MB-435 cells in presence of 0.1% FBS. The format is functional. In a few lines:
(§2)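 MDA-MB-435 human melanoma cells were kept in IMEM with 10% FBS. They were tested across a concentration range in 0.1, 1 or 10% serum using sulforhodamine B, with cell density at drug addition as the cytotoxicity baseline. GI50 in 1% or 10% serum was divided by GI50 in 0.1% serum. Three independent experiments, each concentration in triplicate.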

In the next data set the test system is HeLa. Kind of data set: Antiproliferative activity against human HeLa cells after 48 hrs by SRB assay. The format is functional, cell-based.
Data set [9] deals with MDA-MB-435. As to the kind of experiment: Ratio of GI50 for human MDA-MB-435 cells in presence of 1% FBS to GI50 for human MDA-MB-435 cells in presence of 0.1% FBS. Type of data set: functional. Put shortly:
as §2

The subject of data set [10] is SCC-4. As to the kind of experiment: Antitumor activity against human SCC4 cells xenografted in athymic nude mouse assessed as tumor growth inhibition administered intratumorally on day 0 and day 3 measured up to day 17 post dose. The format is functional, cell-based. In a few lines:
(§3)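 Female athymic nude mice, 6–7 weeks old, received 1 × 10^6 SCC-4 cells subcutaneously in the rear flank. Treatment began when tumors averaged 200 mm3. Under isoflurane, tumors were injected directly on days 0 and 3 with drug in 100 µL PBS with final 8% ethanol, or with vehicle only; the total dose was split between the two days. Calipers were read every 2–4 days and volume taken as width × length × height. Body weight and toxicity were monitored. Groups were compared over 17 days by two-way ANOVA with Tukey post-hoc; time for tumors to reach 1,500 mm3 was also tracked.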
A general note: In xenograft studies the graft and the host belong to different species.

Data set [11] concerns SCC-4. As to the kind of experiment: Antitumor activity against human SCC4 cells xenografted in athymic nude mouse assessed as tumor growth inhibition at 40 to 80 ug administered intratumorally on day 0 and day 3 measured on day 17 post dose. The format is functional, cell-based. In a few lines:
as §3

Data set [12] deals with Mus musculus. Kind of data set: Cmax in athymic nude mouse at 300 ug, iv after 2 hrs by LC-MS analysis. Type of data set: ADME, organism-based. More on the design: dose 300 ug, route intravenous. Particulars: in vivo. In a few lines:
(§4)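 Female athymic nude mice, 6–7 weeks old, got a 300 µg IV tail-vein bolus. Plasma was taken from 3–5 mice per time point (pre-dose, end of infusion, 0.25, 0.5, 1, 2 h), ethyl acetate-extracted and quantified by LC-MS against weighted (1/X2) calibration curves. Noncompartmental analysis: Cmax by inspection, t1/2 from the last two log points, AUC by linear trapezoid extrapolated to infinity, CL = dose/AUC.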

Data set [13] concerns Mus musculus. Kind of data set: Elimination half life in athymic nude mouse at 300 ug, iv after 2 hrs by LC-MS analysis. Type of data set: ADME, organism-based. The conditions noted are these: in vivo. Put shortly: as §4
In data set [14] the test system is SCC-4. As to the kind of experiment: Antitumor activity against human SCC4 cells xenografted in athymic nude mouse assessed as tumor growth inhibition at 40 to 80 ug administered intratumorally on day 0 and day 3 measured on day 14 post dose. Type of data set: functional, cell-based. Put shortly:
as §3

Data set [15] has as its system Mus musculus. As to the kind of experiment: Clearance in athymic nude mouse at 300 ug, iv after 2 hrs by LC-MS analysis. Particulars: in vivo. Type of data set: ADME, organism-based. Put shortly:
as §4

In data set [16] the test system is Mus musculus. As to the kind of experiment: AUC in athymic nude mouse at 300 ug, iv after 2 hrs by LC-MS analysis. More on the design: dose 300 ug, time < 2 hr, route intravenous. The format is ADME, organism-based. The conditions noted are these: in vivo. In a few lines: as §4
In data set [17] the test system is Mus musculus. Kind of data set: Toxicity against athymic nude mouse xenografted with human SCC4 cells assessed as weight loss at 40 ug administered intratumorally on day 0 and day 3 measured up to day 17 post dose. The conditions noted are these: in vivo, other. In a few lines: (§5)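 SCC-4 cells (1 × 10^6) were implanted subcutaneously in the rear flank of 6–7 week old female athymic nude mice. At an average tumor volume of 200 mm3, mice were grouped. Tumors were injected on days 0 and 3 with drug in 100 µL PBS containing 8% ethanol, or vehicle, under isoflurane. Mice were monitored for weight loss and toxicity; tumors were measured with calipers every 2–4 days.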

Data set [18] deals with Liver. As to the kind of experiment: Half life in human liver microsomes in absence of NADPH by LC-MS/MS analysis. The format is ADME, microsome.
Data set [19] relates to Liver. As to the kind of experiment: Half life in human liver microsomes in presence of NADPH by LC-MS/MS analysis. Type of data set: ADME, microsome.
Data set [20] relates to SCC-4. Kind of data set: Antitumor activity against human SCC4 cells xenografted in athymic nude mouse assessed as tumor growth inhibition at 20 ug administered intratumorally on day 0 and day 3 measured every 2 to 4 days up to 2 weeks. The format is functional, cell-based. In a few lines:
as §3

Data set [21] relates to SCC-4. Kind of data set: Antitumor activity against human SCC4 cells xenografted in athymic nude mouse assessed as tumor burden at 80 ug administered intratumorally on day 0 and day 3 measured on day 10 post dose. The format is functional. Put shortly: as §3
Data set [22] deals with Liver. As to the kind of experiment: Intrinsic clearance in human liver microsomes in absence of NADPH by LC-MS/MS analysis. Type of data set: ADME, microsome.
A further data set deals with Plasma. As to the kind of experiment: Drug uptake in athymic nude mouse plasma at 300 ug, iv after 2 hrs by LC-MS analysis. Type of data set: ADME, organism-based. Particulars: in vivo. In a few lines: as §4
The subject of data set [23] is SCC-4. Kind of data set: Antitumor activity against human SCC4 cells xenografted in athymic nude mouse assessed as tumor growth inhibition at 40 ug administered intratumorally on day 0 and day 3 measured up to 2 weeks. The format is functional, cell-based. Put shortly: as §3
Data set [24] has as its system SCC-4. As to the kind of experiment: Antitumor activity against human SCC4 cells xenografted in athymic nude mouse assessed as reduction in tumor burden at 80 ug administered intratumorally on day 0 and day 3 measured on day 51 post dose. Type of data set: functional, cell-based. In a few lines: as §3
The subject of data set [25] is Mus musculus. Kind of data set: Toxicity in athymic nude mouse xenografted with human SCC4 cells assessed as weight loss at 40 ug administered intratumorally on day 0 and day 3 measured up to 2 weeks. The conditions noted are these: in vivo, other, 336 h. Put shortly:
as §5

Consider `CC(=O)O[C@H]1C(=O)[C@@]2(C)[C@H]([C@H](OC(=O)c3ccccc3)[C@]3(O)C[C@H](OC(=O)[C@H](O)[C@@H](NC(=O)c4ccccc4)c4ccccc4)C(C)=C1C3(C)C)[C@]1(OC(C)=O)CO[C@@H]1C[C@@H]2O` [PACLITAXEL], for which the inhibition of growth at 0.001 µM came out at 54% with MDA-MB-435 [1], 9% in the data set on MDA-MB-435 [5] and 27% with MDA-MB-435 [6]. Further, the results for the GI50 with MDA-MB-435 [2], in the data set on MDA-MB-435 [3] and with MDA-MB-435 [4] were 3.4 nM, 1 nM and 1.9 nM, respectively.
For `CC(=O)CC(c1ccccc1)c1c(O)c2ccccc2oc1=O` (stereo not given) [WARFARIN], in the data set on Liver [7], the CLH was 0 µL/min/mg.
Turning to `CC(=O)O[C@H]1[C@H]2[C@H]([C@@H]3[C@@H](O)[C@@H]4[C@H]([C@H](C)[C@H]5O[C@]56OC(=O)[C@@](C)(O)[C@]46C)[C@@]3(C)[C@H]1OC(C)=O)[C@@H](O)C(=O)[C@H]1C[C@@H]3O[C@@H]3[C@H](OC(C)=O)[C@]21C`, the RatioGI50 in the data set with MDA-MB-435 [8] amounted to 1.5; in the data set with MDA-MB-435 [9] it was 1.2. This compound also returned an IC50 in the data set on HeLa of 4 nM. Also, the figures for the GI50 in the data set with MDA-MB-435 [2], in the data set on MDA-MB-435 [3] and in the data set with MDA-MB-435 [4] were 9 nM, 6 nM and 7 nM, respectively. In addition, the TGI result with SCC-4 [10] was “Dose-dependent effect”. Moreover, the TGI result with SCC-4 [11] and in the data set with SCC-4 [14] was “Active” throughout. Further, the CLH stood at 15 µL/min/mg in the data set with Liver [7] and 300 µL/min/mg in the data set on Liver [22]. In the data set on Mus musculus [12], the Cmax came to 19 µg/mL. Moreover, the “beta t1/2” value with Mus musculus [13] is 0.135 h. In the data set on Mus musculus [15], this compound displayed a CL of 85 mL/h. For the same compound, in the data set on Mus musculus [16], the exposure (AUC) was found to be 3.5 µg·h/mL. Moreover, the Activity result in the data set on Mus musculus [17] is “Non-Toxic”; with SCC-4 [21], below 1500 mm3. Besides, the results for the t1/2 in the data set on Liver [18] and in the data set with Liver [19] were above 4 h and 0.783 h, respectively. In addition, the TGI entry in the data set on SCC-4 [20] was “inactive”. Also, the Drug uptake entry with Plasma was “Not Active”.
For the compound `CC(=O)O[C@@H]1[C@H]2[C@H]3[C@H]([C@H](OC(C)=O)[C@H](OC(C)=O)[C@]2(C)[C@H]2[C@H](C)[C@H]4O[C@]45OC(=O)[C@@](C)(O)[C@]5(C)[C@H]12)[C@]1(C)[C@H](C[C@@H]2O[C@@H]2[C@@H]1OC(C)=O)C(=O)[C@@H]3O`, the TGI result with SCC-4 [23] is “Active”. Further, the RatioGI50 is recorded as 1.9 with MDA-MB-435 [8] and 1.2 in the data set with MDA-MB-435 [9]. This compound registered an IC50 in the data set on HeLa of 24 nM. Further, the GI50 with MDA-MB-435 [2] came out at 47 nM; in the data set with MDA-MB-435 [3], 25 nM; in the data set with MDA-MB-435 [4] it was 30 nM. The CLH with Liver [7] was determined as 8.3 µL/min/mg. Also, in the data set with SCC-4 [24], the result was Active. In addition, in the data set on Mus musculus [12], the Cmax came to 8.6 µg/mL. For the same compound, the “beta t1/2” value in the data set on Mus musculus [13] came to 0.733 h. Further, in the data set on Mus musculus [15], the CL came out at 240 mL/h. Further, the AUC with Mus musculus [16] was 1.3 µg·h/mL. For the same compound, the t1/2 in the data set on Liver [18] was above 4 h; with Liver [19] it was 1.38 h. The Activity with SCC-4 [21] is on record as below 1500 mm3; in the data set on Mus musculus [25], “Non-Toxic”.

(Values after ChEMBL document CHEMBL4052593, “Pharmacokinetic Analysis and in Vivo Antitumor Efficacy of Taccalonolides AF and AJ” (J Nat Prod, 2017).)
